One series can be described thus: Population PK model. The format is in vivo, human infants. The conditions noted are these: 2-compartment population PK model, 64 infants. In a few lines: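 The dataset was 287 HPLC-measured plasma concentrations from 64 infants aged 3–119 days in 4 pediatric trials, at doses of 0.75–10 mg/kg. A 2-compartment model was fitted in Pmetrics, with infusion into the central compartment and observations weighted by inverse assay variance. Clearance was allometrically scaled. Clearance and volume were normalized to the 1.8 kg mean weight. Kcp and Kpc are central↔peripheral transfer rates. Fit was assessed from observed versus predicted values, r2, bias and imprecision.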

In a further series the test system is Candida. As to the kind of experiment: MIC values of isolates from infants with invasive candidiasis. The format is cell-based.
The subject of series [1] is hematogenous Candida meningoencephalitis. Particulars: rabbit model of hematogenous Candida meningoencephalitis; cited from earlier work.

Values after ≈ are worked out from the molar mass of the structure shown. Starred links: 1 amine or outer side, 2 acyl side, 3 side chain; linkers in the order of their positions; H or OH if unused. Positions of bridges follow the written chain, without caps; N, C: chain ends. Non-standard residues stand in square brackets, D forms with d. Residues, ends and D or L forms follow the SMILES beside them. *: point of attachment. hTyr(3S-OH,4S-OH,3'-OSO3H) = N[C@H](C(=O)O)[C@H](O)[C@@H](O)c1ccc(O)c(OS(=O)(=O)O)c1; Orn(4R-OH,5R-OH) = O=C([C@H](C[C@@H](O)[C@@H](O)N[*:3])N[*:1])[*:2]; Pro(3S-OH,4S-Me) = C[C@H]1CN[C@H](C(=O)O)[C@H]1O; X1 = CCCCCOc1ccc(-c2cc(-c3ccc(C(=O)*)cc3)no2)cc1; Gln(3R-OH) = NC(=O)C[C@@H](O)[C@H](N)C(=O)O; Hyp = O=C(O)[C@@H]1C[C@@H](O)CN1

A word on the MIC90: it is the lowest concentration that inhibits either 90% of growth or 90% of the strains tested, depending on the study. Low readings indicate higher susceptibility, high ones lower susceptibility.

Regarding `CCCCCOc1ccc(-c2cc(-c3ccc(C(=O)N[C@H]4C[C@@H](O)[C@@H](O)NC(=O)[C@@H]5[C@@H](O)[C@@H](C)CN5C(=O)[C@H]([C@H](O)CC(N)=O)NC(=O)[C@H]([C@H](O)[C@@H](O)c5ccc(O)c(OS(=O)(=O)O)c5)NC(=O)[C@@H]5C[C@@H](O)CN5C(=O)[C@H]([C@@H](C)O)NC4=O)cc3)no2)cc1` [micafungin] (X1-[Orn(4R-OH,5R-OH)]T[Hyp][hTyr(3S-OH,4S-OH,3'-OSO3H)][Gln(3R-OH)][Pro(3S-OH,4S-Me)]; lactam 1-C), in “Population PK model” (normalized to 1.8 kg, median), the “Vstd (volume in the central compartment), median” value is 0.43 L/1.8 kg. In addition, in the series “Population PK model” (mean (range)), the “Kcp (rate of drug moving from the central to the peripheral compartment), mean” value is recorded as 1.74 (0.035–5.966) h^–1 and the “Kpc (rate of drug moving from the peripheral to the central compartment), mean” value was 1.92 (0.090–5.970) h^–1. Moreover, in “Population PK model” (median), the “Kcp, median” value was found to be 0.99 h^–1 and the “Kpc, median” value is recorded as 2.00 h^–1. The molecule also came in with an MIC90 in the series with Candida (isolates of infants in the 2 mg/kg study (n = 17)) of 1 µg/mL (≈ 0.787 µM). The molecule further displayed an MIC90 in the series with Candida (isolates of infants in the 10 mg/kg study (n = 12)) of 2 µg/mL (≈ 1.57 µM). In series [1], the “AUC:MIC ratio PD target for near-maximal effect” value is reported as 1332 and the “CNS PD target AUC for near-maximal effect” value is given as “approximately 166.5 mg·h/L”.

Source of the values: article PMC6110378 (The Pediatric Infectious Disease Journal, 2018).
